Data set [1] addresses Metabotropic glutamate receptor 8 (Rattus norvegicus, UniProt P70579). Briefly: Positive allosteric modulator activity at rat mGlu8 receptor expressed in HEK293 cells assessed as glutamate-induced GIRK channel-mediated thallium flux treated 140s prior to glutamate challenge by fluorescence analysis. It is filed as cell-based. An outline of the steps:
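HEK293-GIRK cells expressing rat mGlu2, 3, 4, 6, 7 or 8, 15000 cells/well. Vehicle or 10 µM compound added, then 140 s later a glutamate CRC (L-AP4 for mGlu7) in thallium buffer (12 mM thallium sulfate, 10 mM HEPES). Thallium flux through GIRK read by fluorescence.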

Data set [2] addresses Metabotropic glutamate receptor 5 (Rattus norvegicus, UniProt P31424). The experiment in a line: Positive allosteric modulator activity at rat mGlu5 receptor expressed in HEK293 cells assessed as potentiation of glutamate-induced calcium mobilization by fluorescence assay. The class given is functional, cell-based. To be noted: read-out: EC50. An outline of the steps: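 HEK293 cells stably expressing rat mGlu5, 15000 cells/well, grown overnight, loaded with 1 µM Fluo-4AM for 50 min at 37 °C in HBSS/20 mM HEPES/2.5 mM probenecid pH 7.4. Compound added, then an EC20 of glutamate 140 s later and an EC80 90–120 s after that. Fluorescence over basal normalized to maximal glutamate response (100 µM glutamate); compound at up to 30 µM; ≥3 independent determinations.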
For orientation: A change in cytosolic calcium serves as a functional read-out for many receptors and channels.

The subject of data set [3] is Rattus norvegicus. The experiment in a line: Antipsychotic activity in Sprague-Dawley rat assessed as reversal of amphetamine-induced hyperlocomotion at 100 mg/kg, po administered for 30 mins prior to amphetamine challenge for 60 mins. The class given is functional. The gist of the method: (§1)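 Male Sprague–Dawley rats (250–375 g), food-deprived the evening before, were habituated 30 min in locomotor chambers. They were then dosed po with vehicle (20% HP-β-CD in water, pH 6–7, max 10 mL/kg) or test article, followed 30 min later by amphetamine 1 mg/kg sc, n = 6–8 per group. Photobeam breaks were counted per 5 min over 120 min. Percent reversal used t = 60–120 totals versus the vehicle + amphetamine group, reported as mean ± SE.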

Data set [4] in a line: Half life in rat at 1 mg/kg, iv and 10 mg/kg, po. The class given is ADME, organism-based. To be noted: in vivo. The gist of the method:
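Rat pharmacokinetics with 1 mg/kg IV and 10 mg/kg PO dosing; oral arm given in 0.5% methyl cellulose (1 mg/mL, noncrossover) to male Sprague–Dawley rats.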

Data set [5] relates to Rattus norvegicus. The experiment in a line: Reversal of amphetamine-induced hyperlocomotion in Sprague-Dawley rat at 56.6 mg/kg, po administered for 30 mins prior to amphetamine challenge for 60 mins. The class given is functional. The gist of the method: as §1
The nature of data set [6]: Retention time of the compound by LCMS analysis. The class given is physicochemical.
The test system of data set [7] is Rattus norvegicus. Briefly: AUC (0 to 24 hrs) in Sprague-Dawley rat plasma at 10 mg/kg, po. It is filed as ADME, organism-based. The arrangement: time < 24 hr, dose 10 mg/kg, route oral. Conditions: in vivo.
The nature of data set [8]: Kinetic solubility of the compound in buffer at pH 4. The class given is physicochemical. The gist of the method: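 Kinetic aqueous solubility measured in buffers at pH 2, 4 and 7.4.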
Data set [9] addresses Metabotropic glutamate receptor 1 (Rattus norvegicus, UniProt P23385). Briefly: Positive allosteric modulator activity at rat mGlu1 receptor expressed in HEK293 cells assessed as glutamate-induced calcium mobilization treated 140s prior to glutamate challenge by fluorescence assay. It is filed as functional, cell-based. An outline of the steps: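 HEK293 cells stably expressing rat mGlu1, 20000 cells/well, Fluo-4AM calcium flux. Vehicle or 10 µM compound (final) added, then a glutamate concentration–response curve 140 s later.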

Each structure is given as a SMILES string.

Here are results for one compound from ChEMBL document CHEMBL3297742, “Tetrahydronaphthyridine and dihydronaphthyridinone ethers as positive allosteric modulators of the metabotropic glutamate receptor 5 (mGlu₅)” (J Med Chem, 2014).

In general, EC50 refers to the concentration at which the effect is half-maximal. What is called inhibition in vivo is how much of the control response was suppressed. Usually half-life stands for the time in which the quantity being followed falls by half. A low value points to rapid decline. For orientation: AUC means concentration integrated over time. A higher AUC goes with high exposure.

Metabotropic glutamate receptor 8, sequence (P70579 whole entry): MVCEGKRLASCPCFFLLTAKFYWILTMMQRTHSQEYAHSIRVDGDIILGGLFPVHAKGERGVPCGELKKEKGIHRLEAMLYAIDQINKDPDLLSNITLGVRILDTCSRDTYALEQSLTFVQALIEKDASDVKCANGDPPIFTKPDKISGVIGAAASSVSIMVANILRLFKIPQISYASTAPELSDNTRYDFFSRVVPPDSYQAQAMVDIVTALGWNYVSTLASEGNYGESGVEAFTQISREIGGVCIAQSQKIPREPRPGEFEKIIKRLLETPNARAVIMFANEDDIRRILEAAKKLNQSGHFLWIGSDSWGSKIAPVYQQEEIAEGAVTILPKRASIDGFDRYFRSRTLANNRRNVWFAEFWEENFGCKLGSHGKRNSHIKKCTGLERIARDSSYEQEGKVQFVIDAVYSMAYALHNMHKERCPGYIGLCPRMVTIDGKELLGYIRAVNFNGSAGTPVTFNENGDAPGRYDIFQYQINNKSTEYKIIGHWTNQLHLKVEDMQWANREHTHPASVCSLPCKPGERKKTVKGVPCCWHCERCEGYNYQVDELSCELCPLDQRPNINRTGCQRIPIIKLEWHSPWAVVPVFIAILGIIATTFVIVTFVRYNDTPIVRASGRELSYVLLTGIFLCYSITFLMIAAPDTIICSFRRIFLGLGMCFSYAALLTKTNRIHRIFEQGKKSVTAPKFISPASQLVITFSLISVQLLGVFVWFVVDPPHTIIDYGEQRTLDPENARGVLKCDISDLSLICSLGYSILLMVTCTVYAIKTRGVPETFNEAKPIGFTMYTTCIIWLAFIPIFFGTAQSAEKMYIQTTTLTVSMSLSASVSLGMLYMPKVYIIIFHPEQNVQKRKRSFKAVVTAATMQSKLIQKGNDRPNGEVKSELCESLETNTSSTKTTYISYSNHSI
Metabotropic glutamate receptor 5, sequence (P31424 whole entry): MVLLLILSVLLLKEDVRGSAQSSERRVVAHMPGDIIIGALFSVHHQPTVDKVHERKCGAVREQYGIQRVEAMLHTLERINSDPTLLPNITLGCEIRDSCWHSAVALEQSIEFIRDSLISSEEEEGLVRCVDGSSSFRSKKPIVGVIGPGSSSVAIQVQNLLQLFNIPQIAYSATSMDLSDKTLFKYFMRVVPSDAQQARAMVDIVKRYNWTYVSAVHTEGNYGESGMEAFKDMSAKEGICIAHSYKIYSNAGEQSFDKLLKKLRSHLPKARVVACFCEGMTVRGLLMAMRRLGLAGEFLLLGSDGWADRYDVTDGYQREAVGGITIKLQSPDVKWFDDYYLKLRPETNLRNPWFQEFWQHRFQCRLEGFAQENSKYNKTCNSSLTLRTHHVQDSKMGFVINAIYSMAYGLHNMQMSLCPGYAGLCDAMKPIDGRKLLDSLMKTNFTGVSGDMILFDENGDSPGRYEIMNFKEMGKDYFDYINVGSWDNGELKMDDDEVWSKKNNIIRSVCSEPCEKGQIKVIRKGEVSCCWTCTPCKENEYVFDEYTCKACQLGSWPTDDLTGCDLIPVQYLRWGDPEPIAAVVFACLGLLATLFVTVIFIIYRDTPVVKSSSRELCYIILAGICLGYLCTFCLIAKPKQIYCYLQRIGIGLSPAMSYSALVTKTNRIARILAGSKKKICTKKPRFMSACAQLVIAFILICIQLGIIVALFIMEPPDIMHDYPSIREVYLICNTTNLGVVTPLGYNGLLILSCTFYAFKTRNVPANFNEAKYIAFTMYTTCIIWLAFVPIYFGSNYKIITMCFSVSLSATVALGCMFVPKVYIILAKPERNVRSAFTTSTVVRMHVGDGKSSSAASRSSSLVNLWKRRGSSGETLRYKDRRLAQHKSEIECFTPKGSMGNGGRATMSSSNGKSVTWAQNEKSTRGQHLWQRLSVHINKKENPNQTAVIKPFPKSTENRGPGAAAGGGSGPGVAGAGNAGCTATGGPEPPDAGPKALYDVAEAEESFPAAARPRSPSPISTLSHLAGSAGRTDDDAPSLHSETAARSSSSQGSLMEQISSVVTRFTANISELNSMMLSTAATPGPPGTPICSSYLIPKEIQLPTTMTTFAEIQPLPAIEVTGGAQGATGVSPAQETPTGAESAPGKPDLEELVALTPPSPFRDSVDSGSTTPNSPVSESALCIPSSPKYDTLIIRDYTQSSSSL
Metabotropic glutamate receptor 1, sequence (P23385 whole entry): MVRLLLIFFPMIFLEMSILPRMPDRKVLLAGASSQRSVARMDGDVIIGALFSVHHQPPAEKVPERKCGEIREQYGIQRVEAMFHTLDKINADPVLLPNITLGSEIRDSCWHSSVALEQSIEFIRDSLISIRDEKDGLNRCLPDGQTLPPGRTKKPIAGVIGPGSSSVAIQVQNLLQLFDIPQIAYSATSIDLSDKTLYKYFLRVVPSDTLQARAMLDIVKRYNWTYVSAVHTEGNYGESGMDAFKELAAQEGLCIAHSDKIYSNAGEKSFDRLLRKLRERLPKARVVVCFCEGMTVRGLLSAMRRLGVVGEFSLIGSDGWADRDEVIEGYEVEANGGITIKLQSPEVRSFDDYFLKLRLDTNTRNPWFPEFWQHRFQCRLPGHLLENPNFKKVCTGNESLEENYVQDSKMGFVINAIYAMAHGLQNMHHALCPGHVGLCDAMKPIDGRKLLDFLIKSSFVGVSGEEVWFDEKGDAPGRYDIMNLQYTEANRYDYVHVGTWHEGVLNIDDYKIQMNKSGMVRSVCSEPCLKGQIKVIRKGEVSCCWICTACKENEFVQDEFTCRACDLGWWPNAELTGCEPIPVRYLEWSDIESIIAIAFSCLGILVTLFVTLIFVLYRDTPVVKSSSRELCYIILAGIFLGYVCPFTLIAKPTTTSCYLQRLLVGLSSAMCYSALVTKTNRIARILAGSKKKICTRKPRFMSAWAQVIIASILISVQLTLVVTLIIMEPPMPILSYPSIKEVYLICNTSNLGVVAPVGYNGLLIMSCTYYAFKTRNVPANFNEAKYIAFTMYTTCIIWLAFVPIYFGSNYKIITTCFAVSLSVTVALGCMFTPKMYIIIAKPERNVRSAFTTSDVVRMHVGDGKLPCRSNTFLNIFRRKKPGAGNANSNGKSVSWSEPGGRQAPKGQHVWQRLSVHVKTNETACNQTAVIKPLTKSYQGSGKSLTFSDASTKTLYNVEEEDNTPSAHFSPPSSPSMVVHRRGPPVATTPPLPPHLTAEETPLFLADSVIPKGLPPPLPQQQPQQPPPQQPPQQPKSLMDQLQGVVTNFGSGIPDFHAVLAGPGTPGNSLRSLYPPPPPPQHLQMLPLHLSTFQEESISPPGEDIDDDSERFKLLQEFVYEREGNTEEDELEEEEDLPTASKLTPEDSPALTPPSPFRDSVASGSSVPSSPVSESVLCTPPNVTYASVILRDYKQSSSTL

In the case of `O=C1NCCc2nc(OCc3cccc(F)c3)ccc21`, the values for the EC50 in data set [1], in [2] and in data set [9] were greater than 10 µM, 0.225 µM and greater than 10 µM, respectively. Further, the inhibition in vivo at 100 mg/kg in data set [3] amounted to 55%. In data set [4], this compound showed a half-life of 18 min. Also, the inhibition in vivo at 56.6 mg/kg in data set [5] is greater than 30%. This compound also yielded a Retention_time in data set [6] of 0.736 min. In data set [7], this compound gave an AUC of 6.2 µM·h. For the same compound, the Kinetic_solubility in data set [8] is 29 µM.
